Source: ChEMBL document CHEMBL1147958, “Evaluation of the anti-inflammatory and anti-nociceptive activities of novel synthesized melatonin analogues” (2007)

Legend:
Rattus norvegicus [1] = assay: Antinociceptive activity in Sprague-Dawley rat at 6.88 mg/kg, sc assessed as increase in latency time after 1 hr by hot plate method; format: functional; conditions: route subcutaneous
Summary of the method: (§1)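 Rats (n = 6/group) were dosed s.c. 30 min before testing on a hot-plate held at 52 °C, 30 s cut-off. Reaction latency was read at 1 and 2 h and expressed as % increase over each group's pre-drug basal latency, with indomethacin as the reference control. Groups were compared by ANOVA and Duncan's test.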

Rattus norvegicus [2] = assay: Inhibition of carrageenan-induced paw oedema in Sprague-Dawley rat at 6.88 mg/kg, sc after 1 hr; format: functional; conditions: read-out: Inhibition, route subcutaneous
Summary of the method: (§2)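 Rats (n = 6/group) got the test agent s.c. (0.5 mL) as a 30 min pretreatment. Oedema was induced by sub-plantar 1% lambda-carrageenan in saline into the right hind paw, with saline in the contralateral paw. Paw volume was measured by plethysmometer before injection and at 1, 2, 3 and 4 h, and expressed as % change from pre-drug values.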

Rattus norvegicus [3] = assay: Inhibition of carrageenan-induced paw oedema in Sprague-Dawley rat at 6.88 mg/kg, sc after 3 hrs; format: functional; conditions: read-out: Inhibition, route subcutaneous; summary of the method: as §2
Rattus norvegicus [4] = assay: Antinociceptive activity in Sprague-Dawley rat assessed as inhibition of number of indomethacin-induced gastric lesions at 6.88 mg/kg, sc; format: functional; conditions: Stomach, route subcutaneous
Summary of the method: (§3)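 Sprague-Dawley rats (120–130 g, food and water ad libitum) got indomethacin 20 mg/kg s.c. to induce gastric mucosal damage, with the test agent given s.c. at the time of indomethacin injection. Rats were killed 24 h later. Stomachs were opened along the greater curvature, rinsed with saline, and lesions counted and severity-scored on a previously described scale. Results are % decrease versus the indomethacin control.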

Rattus norvegicus [5] = assay: Inhibition of carrageenan-induced paw oedema in Sprague-Dawley rat at 6.88 mg/kg, sc after 4 hrs; format: functional; conditions: read-out: Inhibition, route subcutaneous; summary of the method: as §2
Rattus norvegicus [6] = assay: […] in Sprague-Dawley rat assessed as inhibition of indomethacin-induced gastric lesions severity at 6.88 mg/kg, sc; format: functional; conditions: Stomach, route subcutaneous; summary of the method: as §3
Mus musculus [7] = assay: Antinociceptive activity in Swiss Albino mouse assessed as inhibition of acetic acid-induced writhes per 30 min at 6.88 mg/kg, sc; conditions: 0.5 h, read-out: Inhibition
Rattus norvegicus [8] = assay: Antinociceptive activity in Sprague-Dawley rat at 6.88 mg/kg, sc assessed as increase in latency time after 2 hrs by hot plate method; format: functional; conditions: route subcutaneous; summary of the method: as §1
Rattus norvegicus [9] = assay: Inhibition of carrageenan-induced paw oedema in Sprague-Dawley rat at 6.88 mg/kg, sc after 2 hrs; format: functional; conditions: read-out: Inhibition, route subcutaneous; summary of the method: as §2
Rattus norvegicus [10] = assay: Inhibition of carrageenan-induced paw oedema in Sprague-Dawley rat at 5.40 mg/kg, sc after 2 hrs; format: functional; conditions: read-out: Inhibition, route subcutaneous; summary of the method: as §2
Rattus norvegicus [11] = assay: Antinociceptive activity in Sprague-Dawley rat assessed as inhibition of number of indomethacin-induced gastric lesions at 5.40 mg/kg, sc; format: functional; conditions: Stomach, route subcutaneous; summary of the method: as §3
Rattus norvegicus [12] = assay: […] in Sprague-Dawley rat assessed as inhibition of indomethacin-induced gastric lesions severity at 5.40 mg/kg, sc; format: functional; conditions: Stomach, route subcutaneous; summary of the method: as §3
Rattus norvegicus [13] = assay: Antinociceptive activity in Sprague-Dawley rat at 5.40 mg/kg, sc assessed as increase in latency time after 2 hrs by hot plate method; format: functional; conditions: dose 5.4 mg/kg; route subcutaneous; summary of the method: as §1
Rattus norvegicus [14] = assay: Inhibition of carrageenan-induced paw oedema in Sprague-Dawley rat at 5.40 mg/kg, sc after 4 hrs; format: functional; conditions: read-out: Inhibition, route subcutaneous; summary of the method: as §2
Rattus norvegicus [15] = assay: Inhibition of carrageenan-induced paw oedema in Sprague-Dawley rat at 5.40 mg/kg, sc after 3 hrs; format: functional; conditions: read-out: Inhibition, route subcutaneous; summary of the method: as §2
Rattus norvegicus [16] = assay: Inhibition of carrageenan-induced paw oedema in Sprague-Dawley rat at 5.40 mg/kg, sc after 1 hr; format: functional; conditions: read-out: Inhibition, route subcutaneous; summary of the method: as §2
Rattus norvegicus [17] = assay: Antinociceptive activity in Sprague-Dawley rat at 5.40 mg/kg, sc assessed as increase in latency time after 1 hr by hot plate method; format: functional; conditions: dose 5.4 mg/kg; route subcutaneous; summary of the method: as §1
Mus musculus [18] = assay: Antinociceptive activity in Swiss Albino mouse assessed as inhibition of acetic acid-induced writhes per 30 min at 5.40 mg/kg, sc; conditions: 0.5 h
Rattus norvegicus [19] = assay: […] in Sprague-Dawley rat assessed as inhibition of indomethacin-induced gastric lesions severity at 5.16 mg/kg, sc; format: functional; conditions: Stomach, route subcutaneous; summary of the method: as §3
Mus musculus [20] = assay: Antinociceptive activity in Swiss Albino mouse assessed as inhibition of acetic acid-induced writhes per 30 min at 5.16 mg/kg, sc; conditions: 0.5 h, read-out: Inhibition
Rattus norvegicus [21] = assay: Inhibition of carrageenan-induced paw oedema in Sprague-Dawley rat at 5.16 mg/kg, sc after 1 hr; format: functional; conditions: read-out: Inhibition, route subcutaneous; summary of the method: as §2
Rattus norvegicus [22] = assay: Inhibition of carrageenan-induced paw oedema in Sprague-Dawley rat at 5.16 mg/kg, sc after 4 hrs; format: functional; conditions: route subcutaneous; summary of the method: as §2
Rattus norvegicus [23] = assay: Inhibition of carrageenan-induced paw oedema in Sprague-Dawley rat at 5.16 mg/kg, sc after 3 hrs; format: functional; conditions: read-out: Inhibition, route subcutaneous; summary of the method: as §2
Rattus norvegicus [24] = assay: Antinociceptive activity in Sprague-Dawley rat at 5.16 mg/kg, sc assessed as increase in latency time after 1 hr by hot plate method; format: functional; conditions: route subcutaneous; summary of the method: as §1
Rattus norvegicus [25] = assay: Antinociceptive activity in Sprague-Dawley rat at 5.16 mg/kg, sc assessed as increase in latency time after 2 hrs by hot plate method; format: functional; conditions: route subcutaneous; summary of the method: as §1
Rattus norvegicus [26] = assay: Antinociceptive activity in Sprague-Dawley rat assessed as inhibition of number of indomethacin-induced gastric lesions at 5.16 mg/kg, sc; format: functional; conditions: Stomach, route subcutaneous; summary of the method: as §3
Rattus norvegicus [27] = assay: Inhibition of carrageenan-induced paw oedema in Sprague-Dawley rat at 5.16 mg/kg, sc after 2 hrs; format: functional; conditions: route subcutaneous; summary of the method: as §2

`COc1ccc2c(c1)c(CCNC(C)=O)c1n2CC(c2ccccc2)=C(C#N)C1=N` gave an Activity (Rattus norvegicus [1]) of 31.7%, an inhibition in vivo at 6.88 mg/kg (Rattus norvegicus [2]) of 52.2% and an inhibition in vivo at 6.88 mg/kg (Rattus norvegicus [3]) of 48%. For the same compound, the inhibition in vivo at 6.88 mg/kg (Rattus norvegicus [4]) was 30.2%, the inhibition in vivo at 6.88 mg/kg (Rattus norvegicus [5]) was 36.3% and the inhibition in vivo at 6.88 mg/kg (Rattus norvegicus [6]) was 53.6%. It also gave an inhibition in vivo at 6.88 mg/kg (Mus musculus [7]) of 40.7%, an Activity (Rattus norvegicus [8]) of 56.2% and an inhibition in vivo at 6.88 mg/kg (Rattus norvegicus [9]) of 55.2%.
With `COc1ccc2c(c1)c(CCNC(C)=O)c1n2C(=N)C=C1NN` the inhibition in vivo at 5.4 mg/kg (Rattus norvegicus [10]) was 52.6%, the inhibition in vivo at 5.4 mg/kg (Rattus norvegicus [11]) was 53.9% and the inhibition in vivo at 5.4 mg/kg (Rattus norvegicus [12]) was 57.7%. For the same compound, the Activity (Rattus norvegicus [13]) was 243.7%, the inhibition in vivo at 5.4 mg/kg (Rattus norvegicus [14]) was 36.8% and the inhibition in vivo at 5.4 mg/kg (Rattus norvegicus [15]) was 44.2%. The inhibition in vivo at 5.4 mg/kg (Rattus norvegicus [16]) was 54.8%, the Activity (Rattus norvegicus [17]) was 43.7% and the inhibition in vivo at 5.4 mg/kg (Mus musculus [18]) was -81.1%.
With `COc1ccc2c(c1)c(CCNC(C)=O)c1n2C(=O)CC1=O` the inhibition in vivo at 5.16 mg/kg (Rattus norvegicus [19]) was 54.8%, the inhibition in vivo at 5.16 mg/kg (Mus musculus [20]) was 24.4% and the inhibition in vivo at 5.16 mg/kg (Rattus norvegicus [21]) was 42.9%. The inhibition in vivo at 5.16 mg/kg (Rattus norvegicus [22]) was -27.1%, the inhibition in vivo at 5.16 mg/kg (Rattus norvegicus [23]) was 30% and the Activity (Rattus norvegicus [24]) was 103.6%. It also gave an Activity (Rattus norvegicus [25]) of 132.3%, an inhibition in vivo at 5.16 mg/kg (Rattus norvegicus [26]) of 43.5% and an inhibition in vivo at 5.16 mg/kg (Rattus norvegicus [27]) of -35.7%.
